# Bioassay records from PubChem.
# Vif imaging = blocks HIV Vif function; inhibition, % at 7.49 µM; 340,000 compounds, 0.35% hits; HEK293T cells, Vif self-association by quenched fluorescence, imaging, 24 h; in the data active = inhibition above about 50%, passing the limit was not always enough
# Runt-CBFb FRET = blocks binding of human RUNX1 Runt domain to CBFb. Q01196+Q13951. Cerulean-Runt/Venus-CBFb FRET ratio 530/480, 1 h. inhibition, % at 20 µM. 220,000 compounds, 0.46% hits. AID 1496;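 active = inhibition over about 50% at 20 µM in the single-dose screen, limit read from the data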;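 note: 0% = DMSO wells and 100% = excess unlabeled CBFb competitor control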
#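 Schedule: protein complex preformed 1 h, compound exposure 1 h, room temperature, dark; test system: Cerulean-labeled Runt domain protein; amount: 100 nM per protein; buffer or medium: Tris 50 mM pH 7.5, KCl, K2SO4, 0.01% BSA; read-out: loss of energy transfer signal; detection: FRET fluorescence; controls: 5 µM unlabeled CBFb as full-inhibition high control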
# Runt-SMMHC FRET = blocks binding of human RUNX1 Runt domain to CBFb-SMMHC. Cerulean-Runt/Venus-CBFb-SMMHC FRET ratio 530/480, 1 h. inhibition, % at 20 µM. 220,000 compounds, 0.74% hits;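 active = mean inhibition across duplicate retests at 20 µM reaching about 50%, limit read from the data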;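 note: 0% = DMSO wells and 100% = wells with excess untagged CBFb-SMMHC; inhibitors lower the FRET ratio by blocking Runt binding to CBFb-SMMHC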
# Rce1 inh = yeast Ras-converting enzyme inhibition; Q03530; yeast membranes, quenched prenylated peptide cleavage fluorescence; calls only; 290,000 compounds, 0.27% hits;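 active = fall in fluorescence gain of 50% or more versus controls, with final raw signal at or below 3038400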;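 note: plate controls were neutral control wells for no effect and wells lacking membranes for full effect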
# Target sequence (Q03530 whole entry, looked up): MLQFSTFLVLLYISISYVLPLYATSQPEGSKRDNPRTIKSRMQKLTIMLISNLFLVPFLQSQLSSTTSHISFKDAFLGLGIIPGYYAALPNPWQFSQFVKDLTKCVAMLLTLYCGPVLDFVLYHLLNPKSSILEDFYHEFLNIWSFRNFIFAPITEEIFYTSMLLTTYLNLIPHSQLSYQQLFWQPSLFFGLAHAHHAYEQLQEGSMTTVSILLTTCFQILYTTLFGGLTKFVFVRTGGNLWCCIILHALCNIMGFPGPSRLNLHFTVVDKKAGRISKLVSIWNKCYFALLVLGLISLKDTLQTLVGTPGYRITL
# RanGTP-Impb inh = disruptors of Ran-importin-beta complex formation – biochemical, FRET, CFP-Ran, YFP-importin-beta, homogeneous, primary screen. inhibition, % (concentration not given with the values). 300,000 compounds, 1.1% hits. cell-free CFP-Ran/YFP-importin-beta FRET ratio;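 active = more than half of the replicate wells show a fall in the fluorescence ratio signal beyond about 16%, limit read from the data, passing the limit was not always enough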;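 note: 0% = DMSO wells and 100% = Ran loaded with GDP instead of GTP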
# An asterisk follows results filed as active; i = inactive; ? = inconclusive; nt = no result given; + = active, no number. This is a sample that favours compounds with a hit; in the whole collection about 1.7% have one here.
SMILES,Vif imaging,Runt-CBFb FRET,Runt-SMMHC FRET,Rce1 inh,RanGTP-Impb inh
CC1CCCCC12NC(=O)N(CC(=O)N1CCN(C(=O)c3ccco3)CC1)C2=O (stereo unspecified),0,nt,nt,nt,nt
Cc1csc2nc(=O)c3ccccc3n12,5,0,-1,+,-1
c1cnc2ccc(-n3ccnc3)cc2c1,10,nt,nt,nt,nt
O=C(CNC(=O)c1ccncc1)N/N=C/c1ccccn1,59*,2,1,i,0
COc1cc(CN2C[C@@H](CO)O[C@@H](n3cnc4c(NC(C)C)ncnc43)C2)cc(OC)c1OC,-2,nt,nt,nt,nt
O=C(Nc1cccc(-c2nc3ccccc3[nH]2)c1)c1cccc(NC(=O)c2ccco2)c1,72*,-6,-5,i,5
CCCn1c(=N)c(C(=O)NC2CCCC2)cc2c(=O)n3cccc(C)c3nc21,2,5,83*,i,198*
Cc1cccc(NC(=O)CSc2nc3ccccc3c(=O)n2CC2CCCO2)c1 (stereo unspecified),0,nt,nt,nt,nt
CCOC(=O)CCC(=O)NCc1ccc2c(c1)cc(C)n2C,0,-4,-21,i,-1
N=c1c(S(=O)(=O)c2ccc(Cl)cc2)cc2c(=O)n3ccccc3nc2n1C1CCCCC1,-1,nt,nt,i,?
CN(C)Cc1c(O)c(Cl)cc2c3c(c(=O)oc12)CCCC3,?,88*,59*,?,43*
CSc1ccc(C2NC(=O)c3c(sc4c3CCN(C)C4)N2)cc1 (stereo unspecified),i,110*,64*,i,112*
CN1/C(=C/C(=O)c2cccs2)Sc2ccccc21,-7,38,83*,i,3
O=c1oc2c(CN3CCOCC3)c(O)c(Cl)cc2c2c1CCC2,11,104*,176*,nt,nt
Cn1c(NNC(=O)c2ccc(C(C)(C)C)cc2)cc(=O)n(C)c1=O,-7,41,77*,i,7
O=C(COc1ccc2c(c1)OCO2)Nc1nncs1,23,nt,nt,i,4
CCCN(CCC)c1nc2ccccc2nc1C(C#N)C(=O)OCCOC (stereo unspecified),nt,12,4,i,37*
O=C(O)c1ccccc1NCCO,7,1,-4,+,0
COc1ccccc1NC(=O)CN(c1ccc(C23CC4CC(CC(C4)C2)C3)cc1)S(C)(=O)=O,nt,1,1,+,-1
Cc1cccnc1NC(=O)CSc1nnc(CNC(=O)c2cccc([N+](=O)[O-])c2)n1C,2,nt,nt,i,-3
CCOC(=O)c1c(NC(=S)Nc2ccc(Cl)cc2)sc2c1CCN(C)C2,22,98*,164*,nt,nt
Cc1nc(C(N)=O)c(N)n1CCc1ccccc1,-1,nt,nt,i,2
CC(=O)c1ccc(Nc2c3c(c(C#N)c4nc5ccccc5n24)CCC3)cc1,nt,39,68*,i,31*
Cc1sc2ncnc(N3CCC(C(=O)N4CC(C)SC4=Nc4ccc(Cl)cc4)CC3)c2c1C (stereo unspecified),-1,nt,nt,nt,nt
O=C1C(=O)N(CCN2CCOCC2)C(c2ccccn2)/C1=C(/O)c1ccccc1 (stereo unspecified),nt,8,6,i,24*
SMILES,Vif imaging,Runt-CBFb FRET,Runt-SMMHC FRET,Rce1 inh,RanGTP-Impb inh
Cc1[nH]c(=O)c(C#N)c2c1COC(C)(C)C2,16,0,0,i,3
COc1cc(/C=C(\C#N)c2nc3ccccc3[nH]2)cc(Br)c1OCc1ccccc1,-3,-8,-66,i,11
CN(C(=O)COC(=O)c1ccccc1Nc1ccccc1)C1CCS(=O)(=O)C1 (stereo unspecified),2,-5,-1,i,-1
C=CCn1cc(CN2CCC(C(=O)Nc3cccc(-c4cccc(Cl)c4)c3)CC2)c(C)n1,-13,nt,nt,i,?
CCCCn1c(N)c(N(CC(C)C)C(=O)Cc2ccc3c(c2)OCCO3)c(=O)[nH]c1=O,-2,nt,nt,i,7
CC(=O)Nc1ccc(N2CCc3c(C)c(C#N)c4nc5ccccc5n4c32)cc1,nt,4,81*,i,110*
COc1ccc(S(=O)(=O)N2CCC(C(=O)NCCC(=O)Nc3cccc(Cl)c3)CC2)cc1,-4,nt,nt,i,0
O=c1[nH]c2ccc(S(=O)(=O)N3CCN(C4CCCCC4)CC3)cc2[nH]c1=O,11,1,-1,+,-1
Cc1nc(Nc2cccc(Cl)c2)c2oc3ccccc3c2n1,-4,nt,nt,i,4
CSc1nc(-c2ccccc2)nc(N2CCN(C)CC2)c1C(C)=O,5,-3,7,i,70*
